ChEMBL document CHEMBL1124347, “Enantioselectivity of muscarinic antagonists. Isomeric 2-cyclohexyl-2-phenyl-5-[(dimethylamino)methyl]-1,3-oxathiolane 3-oxide methiodides” (J Med Chem, 1989)

Experiments:
[1] = biological target: Muscarinic acetylcholine receptor; assay: Dissociation constant estimated by Schild analysis for antimuscarinic activity in guinea pig bladder; assay type: protein assay, Cavia porcellus
Procedure, shortened: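 Longitudinal bladder strip (2 mm wide, urethra to apex) in PSS at 37 °C, with isometric recording. Tissue was equilibrated 30 min, and carbachol control curves were run as for ileum. Dose ratios (carbachol ED50 after/before antagonist) were taken at 3–4 antagonist concentrations, each tested 4–8 times. pA2 came from Schild plots with slope fixed at −1.0.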

[2] = biological target: Muscarinic acetylcholine receptor; assay: Dissociation constant estimated by Schild analysis for antimuscarinic activity for guinea pig ileum; assay type: tissue-based, Cavia porcellus
Procedure, shortened: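 Terminal ileum segments (2 cm, taken about 5 cm from the ileocecal junction) in PSS at 37 °C, with isotonic recording. After 30 min equilibration, carbachol dose–response curves were run at 30-min intervals; the second served as control. Antagonist was applied for 30 min, then the carbachol curve repeated. Dose ratios were taken at 3–4 concentrations, n=4–8 each. pA2 came from Schild analysis, slope constrained to −1.0.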

[3] = biological target: Muscarinic acetylcholine receptor; assay: Dissociation constant estimated by Schild analysis for antimuscarinic activity in guinea pig heart; assay type: protein assay, Cavia porcellus
Procedure, shortened: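 Guinea pig heart preparation with carbachol as agonist and water as solvent for drugs. Dose ratios (carbachol ED50 with/without antagonist) were measured at 3–4 antagonist concentrations, 4–8 replicates each. Parallel untreated tissues monitored sensitivity drift. pA2 was estimated by Schild analysis with slope constrained to −1.0; means ± SE.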

Row | pA2 [1] | pA2 [2] | pA2 [3] | Compound
1 | 7.73 | 7.84 | 7.69 | C[N+](C)(C)C[C@@H]1C[S+]([O-])[C@@](c2ccccc2)(C2CCCCC2)O1.[I-] (single isomer, unassigned; (+)-7)
2 | 7.53 | 7.73 | 7.45 | C[N+](C)(C)C[C@@H]1C[S+]([O-])[C@@](c2ccccc2)(C2CCCCC2)O1.[I-] (mixture of isomers; form 2)
3 | 5.56 | 5.96 | 5.44 | C[N+](C)(C)C[C@@H]1C[S+]([O-])[C@@](c2ccccc2)(C2CCCCC2)O1.[I-] (single isomer, unassigned; (+)-8)
4 | 5.89 | 6.05 | 5.96 | C[N+](C)(C)C[C@@H]1C[S@@+]([O-])[C@](c2ccccc2)(C2CCCCC2)O1.[I-] (racemic)
5 | 5.83 | 5.93 | 5.93 | C[N+](C)(C)C[C@@H]1C[S+]([O-])[C@@](c2ccccc2)(C2CCCCC2)O1.[I-] (mixture of isomers; form 1)
6 | 5.49 | 5.52 | 5.37 | C[N+](C)(C)C[C@@H]1C[S+]([O-])[C@@](c2ccccc2)(C2CCCCC2)O1.[I-] (single isomer, unassigned; (-)-7)
7 | 5.88 | 5.75 | 6.24 | C[N+](C)(C)C[C@@H]1C[S@@+]([O-])[C@](c2ccccc2)(C2CCCCC2)O1.[I-] (stereo in doubt; (-)-3)
8 | 7.19 | 7.19 | 6.8 | C[N+](C)(C)C[C@@H]1C[S@+]([O-])[C@](c2ccccc2)(C2CCCCC2)O1.[I-] (stereo in doubt; (+)-4)
9 | 6.07 | 6.17 | 6.01 | C[N+](C)(C)C[C@@H]1C[S+]([O-])[C@@](c2ccccc2)(C2CCCCC2)O1.[I-] (single isomer, unassigned; (-)-8)
10 | 6.96 | 6.91 | 6.53 | C[N+](C)(C)C[C@@H]1C[S@+]([O-])[C@](c2ccccc2)(C2CCCCC2)O1.[I-] (stereo in doubt; (+\-)-4)
11 | 5.94 | 6.07 | 5.54 | C[N+](C)(C)C[C@@H]1C[S@@+]([O-])[C@](c2ccccc2)(C2CCCCC2)O1.[I-] (stereo in doubt; (+)-3)
12 | 5.52 | 5.55 | 5.48 | C[N+](C)(C)C[C@@H]1C[S@+]([O-])[C@](c2ccccc2)(C2CCCCC2)O1.[I-] (stereo in doubt; (-)-4)
